# Laboratory results taken from ChEMBL document CHEMBL3758168, “Hybrid triazoles: Design and synthesis as potential dual inhibitor of growth and efflux inhibition in tuberculosis” (Eur J Med Chem, 2016).
# Experiments:
# [1] = tested on: Mycobacterium tuberculosis; test: Antibacterial activity against Mycobacterium tuberculosis H37Rv ATCC 27294T assessed as amikacin MIC at 4 ug/ml after 7 days by microdilution checkerboard assay; assay type: functional; conditions: 168 h
# Method in brief: (§1)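 Two-dimensional checkerboard in H37Rv at 10^5 CFU/ml in MB7H9/OADC. Partner drug (amikacin, EtBr, isoniazid, ofloxacin or rifampin) two-fold serially diluted across columns 3-11. Test compound two-fold serially diluted down rows 2-6. Plates incubated 7 days at 37 °C, then MTT added overnight. […] Run in triplicate.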
# [2] = tested on: Mycobacterium tuberculosis; test: Antibacterial activity against Mycobacterium tuberculosis H37Rv ATCC 27294T assessed as ofloxacin MIC at 16 ug/ml after 7 days by microdilution checkerboard assay; assay type: functional; conditions: 168 h; method in brief: as §1
# [3] = tested on: Mycobacterium tuberculosis; test: Antibacterial activity against Mycobacterium tuberculosis H37Rv ATCC 27294T assessed as isoniazid MIC at 256 ug/ml after 7 days by microdilution checkerboard assay; assay type: functional; conditions: 168 h; method in brief: as §1
# [4] = tested on: Mycobacterium tuberculosis; test: Antibacterial activity against Mycobacterium tuberculosis H37Rv ATCC 27294T assessed as ofloxacin MIC at 32 ug/ml after 7 days by microdilution checkerboard assay; assay type: functional; conditions: 168 h; method in brief: as §1
# [5] = tested on: Mycobacterium tuberculosis; test: Antibacterial activity against Mycobacterium tuberculosis H37Rv ATCC 27294T assessed as ethidium bromide MIC at 128 ug/ml after 7 days by microdilution checkerboard assay; assay type: functional; conditions: 168 h; method in brief: as §1
# [6] = tested on: Mycobacterium tuberculosis; test: Antibacterial activity against Mycobacterium tuberculosis H37Rv ATCC 27294T assessed as ofloxacin MIC at 4 ug/ml after 7 days by microdilution checkerboard assay; assay type: functional; conditions: 168 h; method in brief: as §1
# [7] = tested on: Mycolicibacterium smegmatis; test: Anti-tubercular activity against Mycobacterium smegmatis MC2 155 ATCC 700084 after 3 days by microdilution method; assay type: functional; conditions: MC2 155 ATCC 700084, 72 h
# Method in brief: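 M. smegmatis mc2155 grown in MB7H9 + 10% OADC at 37 °C with shaking to OD600 0.8. Inoculum set to 0.5 McFarland, diluted 1:100, and mixed 1:1 with two-fold serial dilutions in MB7H9. Plates incubated 3 days at 37 °C with growth and sterility controls. MIC taken as the lowest concentration with no visible growth.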
# [8] = tested on: Mycobacterium tuberculosis; test: Antibacterial activity against Mycobacterium tuberculosis H37Rv ATCC 27294T assessed as rifampin MIC at 256 ug/ml after 7 days by microdilution checkerboard assay; assay type: functional; conditions: 168 h
# Method in brief: (§2)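 M. tuberculosis H37Rv grown in MB7H9 + 10% OADC at 37 °C to OD600 0.8; plates inoculated at 10^5 CFU/ml. Rifampicin two-fold serially diluted across columns, test compound two-fold diluted down rows (two-dimensional checkerboard). Sealed, 37 °C for seven days, then MTT added and incubated overnight. MIC read as no colour change. Triplicate.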
# [9] = tested on: Mycobacterium tuberculosis; test: Anti-tubercular activity against Mycobacterium tuberculosis H37Rv ATCC 27294T after 7 days by mircodilution method; assay type: functional; conditions: 168 h
# Method in brief: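 H37Rv grown static in MB7H9 + 10% OADC at 37 °C to OD600 0.8, then diluted to about 10^5 cells/ml. Mixed 1:1 with two-fold serial dilutions in MB7H9/OADC and incubated 7 days at 37 °C. MTT added to final 2.5% and plates incubated overnight. MIC is the lowest concentration with no colour change. Run in triplicate.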
# [10] = tested on: Mycobacterium tuberculosis; test: Antibacterial activity against Mycobacterium tuberculosis H37Rv ATCC 27294T assessed as ethidium bromide MIC at 256 ug/ml after 7 days by microdilution checkerboard assay; assay type: functional; conditions: 168 h; method in brief: as §1
# [11] = tested on: Mycobacterium tuberculosis; test: Antibacterial activity against Mycobacterium tuberculosis H37Rv ATCC 27294T assessed as ofloxacin MIC at 8 ug/ml after 7 days by microdilution checkerboard assay; assay type: functional; conditions: 168 h; method in brief: as §1
# [12] = tested on: Mycobacterium tuberculosis; test: Antibacterial activity against Mycobacterium tuberculosis H37Rv ATCC 27294T assessed as rifampin MIC at 8 ug/ml after 7 days by microdilution checkerboard assay; assay type: functional; conditions: 168 h; method in brief: as §2
# [13] = tested on: Mycobacterium tuberculosis; test: Antibacterial activity against Mycobacterium tuberculosis H37Rv ATCC 27294T assessed as rifampin MIC at 64 ug/ml after 7 days by microdilution checkerboard assay; assay type: functional; conditions: 168 h; method in brief: as §2
# [14] = tested on: Mycobacterium tuberculosis; test: Antibacterial activity against Mycobacterium tuberculosis H37Rv ATCC 27294T assessed as ethidium bromide MIC at 8 ug/ml after 7 days by microdilution checkerboard assay; assay type: functional; conditions: 168 h; method in brief: as §1
# [15] = tested on: Mycobacterium tuberculosis; test: Antibacterial activity against Mycobacterium tuberculosis H37Rv ATCC 27294T assessed as isoniazid MIC at 2 ug/ml after 7 days by microdilution checkerboard assay; assay type: functional; conditions: 168 h; method in brief: as §1
# [16] = tested on: Mycobacterium tuberculosis; test: Antibacterial activity against Mycobacterium tuberculosis H37Rv ATCC 27294T assessed as rifampin MIC at 16 ug/ml after 7 days by microdilution checkerboard assay; assay type: functional; conditions: 168 h; method in brief: as §2
# [17] = tested on: Mycobacterium tuberculosis; test: Antibacterial activity against Mycobacterium tuberculosis H37Rv ATCC 27294T assessed as rifampin MIC at 2 ug/ml after 7 days by microdilution checkerboard assay; assay type: functional; conditions: 168 h; method in brief: as §2
# [18] = tested on: Mycobacterium tuberculosis; test: Antibacterial activity against Mycobacterium tuberculosis H37Rv ATCC 27294T assessed as isoniazid MIC at 64 ug/ml after 7 days by microdilution checkerboard assay; assay type: functional; conditions: 168 h; method in brief: as §1
# [19] = tested on: Mycobacterium tuberculosis; test: Antibacterial activity against Mycobacterium tuberculosis H37Rv ATCC 27294T assessed as isoniazid MIC at 32 ug/ml after 7 days by microdilution checkerboard assay; assay type: functional; conditions: 168 h; method in brief: as §1
# [20] = tested on: Mycobacterium tuberculosis; test: Antibacterial activity against Mycobacterium tuberculosis H37Rv ATCC 27294T assessed as ethidium bromide MIC at 32 ug/ml after 7 days by microdilution checkerboard assay; assay type: functional; conditions: 168 h; method in brief: as §1
# [21] = tested on: Mycobacterium tuberculosis; test: Antibacterial activity against Mycobacterium tuberculosis H37Rv ATCC 27294T assessed as ofloxacin MIC at 64 ug/ml after 7 days by microdilution checkerboard assay; assay type: functional; conditions: 168 h; method in brief: as §1
# [22] = tested on: Mycobacterium tuberculosis; test: Antibacterial activity against Mycobacterium tuberculosis H37Rv ATCC 27294T assessed as ethidium bromide MIC at 1 ug/ml after 7 days by microdilution checkerboard assay; assay type: functional; conditions: 168 h; method in brief: as §1
# [23] = tested on: Mycobacterium tuberculosis; test: Antibacterial activity against Mycobacterium tuberculosis H37Rv ATCC 27294T assessed as isoniazid MIC at 1 ug/ml after 7 days by microdilution checkerboard assay; assay type: functional; conditions: 168 h; method in brief: as §1
# [24] = tested on: Mycobacterium tuberculosis; test: Antibacterial activity against Mycobacterium tuberculosis H37Rv ATCC 27294T assessed as rifampin MIC at 4 ug/ml after 7 days by microdilution checkerboard assay; assay type: functional; conditions: 168 h; method in brief: as §2
# [25] = tested on: Mycobacterium tuberculosis; test: Antibacterial activity against Mycobacterium tuberculosis H37Rv ATCC 27294T assessed as amikacin MIC at 1 ug/ml after 7 days by microdilution checkerboard assay; assay type: functional; conditions: 168 h; method in brief: as §1
# [26] = tested on: Mycobacterium tuberculosis; test: Antibacterial activity against Mycobacterium tuberculosis H37Rv ATCC 27294T assessed as amikacin MIC at 16 ug/ml after 7 days by microdilution checkerboard assay; assay type: functional; conditions: 168 h; method in brief: as §1
# [27] = tested on: Mycobacterium tuberculosis; test: Antibacterial activity against Mycobacterium tuberculosis H37Rv ATCC 27294T assessed as amikacin MIC at 32 ug/ml after 7 days by microdilution checkerboard assay; assay type: functional; conditions: 168 h; method in brief: as §1
# [28] = tested on: Mycobacterium tuberculosis; test: Antibacterial activity against Mycobacterium tuberculosis H37Rv ATCC 27294T assessed as ethidium bromide MIC at 4 ug/ml after 7 days by microdilution checkerboard assay; assay type: functional; conditions: 168 h; method in brief: as §1
# [29] = tested on: Mycobacterium tuberculosis; test: Antibacterial activity against Mycobacterium tuberculosis H37Rv ATCC 27294T assessed as isoniazid MIC at 8 ug/ml after 7 days by microdilution checkerboard assay; assay type: functional; conditions: 168 h; method in brief: as §1
# [30] = Cytotoxicity against human MDM assessed as cell viability after 3 days by Alamar blue dye-based fluorocytometric analysis relative to control; conditions: 72 h
# [31] = tested on: Mycobacterium tuberculosis; test: Antibacterial activity against Mycobacterium tuberculosis H37Rv ATCC 27294T assessed as ethidium bromide MIC at 16 ug/ml after 7 days by microdilution checkerboard assay; assay type: functional; conditions: 168 h; method in brief: as §1
# [32] = tested on: Mycobacterium tuberculosis; test: Antibacterial activity against Mycobacterium tuberculosis H37Rv ATCC 27294T assessed as amikacin MIC at 2 ug/ml after 7 days by microdilution checkerboard assay; assay type: functional; conditions: 168 h; method in brief: as §1
# [33] = tested on: Mycobacterium tuberculosis; test: Antibacterial activity against Mycobacterium tuberculosis H37Rv ATCC 27294T assessed as amikacin MIC at 64 ug/ml after 7 days by microdilution checkerboard assay; assay type: functional; conditions: 168 h; method in brief: as §1
# [34] = tested on: Mycobacterium tuberculosis; test: Antibacterial activity against Mycobacterium tuberculosis H37Rv ATCC 27294T assessed as ofloxacin MIC at 2 ug/ml after 7 days by microdilution checkerboard assay; assay type: functional; conditions: 168 h; method in brief: as §1
# [35] = tested on: Mycobacterium tuberculosis; test: Antibacterial activity against Mycobacterium tuberculosis H37Rv ATCC 27294T assessed as ethidium bromide MIC at 64 ug/ml after 7 days by microdilution checkerboard assay; assay type: functional; conditions: 168 h; method in brief: as §1
# [36] = tested on: Mycobacterium tuberculosis; test: Antibacterial activity against Mycobacterium tuberculosis H37Rv ATCC 27294T assessed as rifampin MIC at 32 ug/ml after 7 days by microdilution checkerboard assay; assay type: functional; conditions: 168 h; method in brief: as §2
# [37] = tested on: Mycobacterium tuberculosis; test: Antibacterial activity against Mycobacterium tuberculosis H37Rv ATCC 27294T assessed as ofloxacin MIC at 1 ug/ml after 7 days by microdilution checkerboard assay; assay type: functional; conditions: 168 h; method in brief: as §1
# [38] = tested on: Mycobacterium tuberculosis; test: Antibacterial activity against Mycobacterium tuberculosis H37Rv ATCC 27294T assessed as rifampin MIC at 1 ug/ml after 7 days by microdilution checkerboard assay; assay type: functional; conditions: 168 h; method in brief: as §2
# [39] = tested on: Mycobacterium tuberculosis; test: Antibacterial activity against Mycobacterium tuberculosis H37Rv ATCC 27294T assessed as ethidium bromide MIC at 2 ug/ml after 7 days by microdilution checkerboard assay; assay type: functional; conditions: 168 h; method in brief: as §1
# [40] = tested on: Mycobacterium tuberculosis; test: Antibacterial activity against Mycobacterium tuberculosis H37Rv ATCC 27294T assessed as isoniazid MIC at 16 ug/ml after 7 days by microdilution checkerboard assay; assay type: functional; conditions: 168 h; method in brief: as §1
# [41] = tested on: Mycobacterium tuberculosis; test: Antibacterial activity against Mycobacterium tuberculosis H37Rv ATCC 27294T assessed as amikacin MIC at 8 ug/ml after 7 days by microdilution checkerboard assay; assay type: functional; conditions: 168 h; method in brief: as §1
# [42] = tested on: Mycobacterium tuberculosis; test: Antibacterial activity against Mycobacterium tuberculosis H37Rv ATCC 27294T assessed as isoniazid MIC at 4 ug/ml after 7 days by microdilution checkerboard; assay type: functional; conditions: 168 h; method in brief: as §1
compound,measurement,setting,value
COc1ccc(CCN(C)CCCC(C#N)(c2ccc(OC)c(OC)c2)C(C)C)cc1OC (centres undefined),MIC,[1],2 mg/L
same,MIC,[2],2 mg/L
same,MIC,[3],0.0125 mg/L
same,MIC,[4],2 mg/L
same,MIC,[5],3.12 mg/L
same,MIC,[6],2 mg/L
same,MIC,[7],776 mg/L
same,MIC,[8],0.125 mg/L
same,MIC,[9],128 mg/L
same,MIC,[10],0.781 mg/L
same,MIC,[11],2 mg/L
CCCSc1nnc(COc2ccccc2C2=NOC(c3ccc(Cl)cc3Cl)C2)n1NC(=O)c1ccccc1 (centres undefined),MIC,[12],0.25 mg/L
same,MIC,[13],0.0312 mg/L
same,MIC,[14],12.5 mg/L
same,MIC,[15],0.1 mg/L
same,MIC,[16],0.25 mg/L
same,MIC,[17],0.25 mg/L
same,MIC,[18],0.05 mg/L
same,MIC,[19],0.1 mg/L
same,MIC,[20],12.5 mg/L
same,MIC,[21],1 mg/L
same,MIC,[22],12.5 mg/L
same,MIC,[1],2 mg/L
same,MIC,[23],0.1 mg/L
same,MIC,[2],2 mg/L
same,MIC,[24],0.25 mg/L
same,MIC,[4],1 mg/L
same,MIC,[25],2 mg/L
same,MIC,[26],2 mg/L
same,MIC,[27],1 mg/L
same,MIC,[28],12.5 mg/L
same,MIC,[6],2 mg/L
same,MIC,[7],2 mg/L
same,MIC,[29],0.1 mg/L
same,IC50,[30],14.8 mg/L
same,MIC,[31],12.5 mg/L
same,MIC,[32],2 mg/L
same,MIC,[33],1 mg/L
same,MIC,[34],2 mg/L
same,MIC,[35],6.25 mg/L
same,MIC,[36],0.125 mg/L
same,MIC,[37],2 mg/L
same,MIC,[38],0.5 mg/L
same,MIC,[39],12.5 mg/L
same,MIC,[40],0.1 mg/L
same,MIC,[9],32 mg/L
same,MIC,[41],2 mg/L
same,MIC,[11],2 mg/L
same,MIC,[42],0.1 mg/L
